Data from publication PMC4749511 (Bioorganic & medicinal chemistry, 2015).
“Also recorded” adds a separate entry of the source.

test system: EGFP-N-Ras; assay: EGFP-N-Ras plasma membrane localization by confocal microscopy; format: cell-based, human; conditions: HCT-116 cells, FTI 2 μM, 20 hours
Summary of the method: (§1)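 HCT-116 cells (DMEM, 10% FBS, 1% NEAA, 37 °C, 5% CO2) seeded at 4 × 10^4 per glass-bottom well and transfected 24 h later with the EGFP-Ras plasmid (0.5 μg DNA per 1 μL TrueFect). Treated with FTI or DMSO vehicle for 20 h, then live confocal imaging (488 nm excitation, 500-600 nm emission), at least 40 cells per condition. Normalised (0-1) line-scan intensity across each cell; PM width 1 μm.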

| Molecule | N-Ras PM association (percent of total fluorescence at the PM) |
| --- | --- |
| CC[C@H](C)[C@@H](CO[C@@H](Cc1ccccc1)C(=O)N[C@@H](CCS(C)(=O)=O)C(=O)OC(C)C)NC[C@@H](N)CS [L744,832] | < 10% |

test system: EGFP-H-Ras; assay: EGFP-H-Ras plasma membrane localization by confocal microscopy; format: cell-based, human; conditions: HCT-116 cells, FTI 2 μM, 20 hours
Summary of the method: as §1

| Molecule | H-Ras PM association (percent of total fluorescence at the PM) |
| --- | --- |
| CC[C@H](C)[C@@H](CO[C@@H](Cc1ccccc1)C(=O)N[C@@H](CCS(C)(=O)=O)C(=O)OC(C)C)NC[C@@H](N)CS [L744,832] | < 10% |

test system: GFP-Ras2p reporter; assay: not given; conditions: yeast cells; cited from earlier work

| Molecule | GFP-Ras2p reporter mislocalization (in words) |
| --- | --- |
| O=C(O)c1ccc(NC(c2ccccc2)c2ccc3cccnc3c2O)cc1 (stereo not drawn) [Compound 1, 4-(((8-Hydroxyquinolin-7-yl)(phenyl)methyl)amino)benzoic acid] | mislocalizes a GFP-Ras2p reporter |

biological target: rat FTase (Rattus norvegicus, UniProt Q02293+Q04631); assay: Fluorescence-based FTase assay; format: biochemical; conditions: tested at 10, 25 and 50 μM
Summary of the method: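 Rat FTase added in enzyme solution (62.5 nM FTase, Tris pH 7.5, ZnCl2, MgCl2, KCl, DTT, BSA) to start reaction. Wells held dansyl-GCVLS, FPP, DTT, Tris pH 7.5, MgCl2, ZnCl2, octyl-β-D-glucopyranoside and test compound in DMSO (12.5 μL DMSO per 250 μL). Fluorescence read at 340 nm excitation, 535 nm emission, every 40 s for 1 h. Rate from first 10 min converted to nM/s via νi = RP/ΔF.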

| Molecule | FTase activity inhibition (in words) |
| --- | --- |
| O=C(O)c1ccc(NC(c2ccc(Br)cc2)c2ccc3cccnc3c2O)cc1 (stereo not drawn) [Compound 5, 4-(((4-Bromophenyl)(8-hydroxyquinolin-7-yl)methyl)amino)benzoic acid] | not inhibited |
| O=C(O)c1cccc(NC(c2ccccc2)c2ccc3ccccc3c2O)c1 (stereo not drawn) [Compound 30, 3-(((1-Hydroxynaphthalen-2-yl)(phenyl)methyl)amino)benzoic acid] | not inhibited |
| Oc1c(C(Nc2ccccc2)c2ccccc2)ccc2cccnc12 (stereo not drawn) [Compound 2, 7-(Phenyl(phenylamino)methyl)quinolin-8-ol] | not inhibited |

biological target: T1, human Rce1 (HsRce1) (Homo sapiens, UniProt Q9Y256); assay: In vitro fluorescence-based CaaX proteolysis assay; format: biochemical; conditions: single-point, 10 μM
T1 sequence (Q9Y256 1-329): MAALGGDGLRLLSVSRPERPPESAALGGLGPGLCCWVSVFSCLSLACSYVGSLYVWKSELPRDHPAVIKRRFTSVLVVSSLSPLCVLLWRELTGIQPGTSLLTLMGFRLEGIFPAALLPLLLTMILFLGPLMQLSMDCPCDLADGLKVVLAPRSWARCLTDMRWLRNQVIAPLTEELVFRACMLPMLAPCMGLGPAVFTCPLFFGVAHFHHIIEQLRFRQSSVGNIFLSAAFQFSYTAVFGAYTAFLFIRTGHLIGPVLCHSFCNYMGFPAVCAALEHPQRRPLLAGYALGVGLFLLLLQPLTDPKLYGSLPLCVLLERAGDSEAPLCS
Summary of the method: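 Membranes from yeast expressing HsRce1, in 200 mM Tris pH 7.5, 200 mM NaCl, 1 mg/mL BSA. Preincubated with test compound (from 50× DMSO stock) for 15 min at 30 °C in duplicate wells. Started with quenched ABZ-KSKTKC(farnesyl)QLIM at 20 μM final; membranes 0.25 mg/mL final. Fluorescence 320/420 nm read every 30-60 s for 60 min at 30 °C. Initial velocities expressed as % of DMSO control, normalised by trypsin (10 μg/mL) full digestion.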

| Molecule | HsRce1 inhibition (in words) |
| --- | --- |
| CCOC(=O)c1ccc(NC(c2ccc(Br)cc2)c2ccc(Br)cc2)cc1 [Compound 50, Ethyl 4-((bis(4-bromophenyl)methyl)amino)benzoate] | relatively inactive |
| O=[N+]([O-])c1ccc(C(Nc2ccccc2)c2ccc3cccnc3c2O)cc1 (stereo not drawn) [Compound 7, reference compound] | did not inhibit HsRce1 activity significantly |
| O=C(O)c1ccc(NC(c2ccccc2)c2ccc(Br)cc2)cc1 (stereo not drawn) [Compound 52, 4-(((4-Bromophenyl)(phenyl)methyl)amino) benzoic acid] | relatively inactive |
| Oc1c(C(Nc2ccccc2)c2c(F)cc(Br)cc2F)ccc2cccnc12 (stereo not drawn) [Compound 24, 7-((4-Bromo-2,6-difluorophenyl)(phenylamino)methyl)quinolin-8-ol] | no significant reduction in Rce1 activity |
| O=C(O)c1ccc(NC(c2ccccn2)c2ccc3cccnc3c2O)cc1 (stereo not drawn) [Compound 15, 4-(((8-Hydroxyquinolin-7-yl)(pyridin-2-yl)methyl)amino)benzoic acid] | no significant reduction in Rce1 activity |
| Methyl 4-(((8-methoxyquinolin-7-yl)(phenyl)methyl)amino)benzoate [Compound 32] | little inhibitory activity |
| c1ccc(NC(c2ccccc2)c2ccc3ccccc3c2)cc1 (stereo not drawn) [Compound 44, N-(naphthalen-2-yl(phenyl)methyl)aniline] | little inhibitory activity |
| Oc1ccc2ccc(O)c(C(Nc3ccccc3)c3ccccc3)c2c1 (stereo not drawn) [Compound 35, 1-(Phenyl(phenylamino)methyl)naphthalene-2,7-diol] | weaker inhibitors |
| CCCCCCCCOc1ccc(C(Nc2ccccc2)c2ccc3cccnc3c2O)cc1 (stereo not drawn) [Compound 26, 7-((4-(Octyloxy)phenyl)(phenylamino)methyl)quinolin-8-ol] | did not inhibit HsRce1 activity significantly |
| c1ccc(NC(c2ccccc2)c2ccc3cccnc3c2)cc1 (stereo not drawn) [Compound 43, N-(Phenyl(quinolin-7-yl)methyl)aniline] | little inhibitory activity |
| Oc1c(CNc2ccccc2)ccc2cccnc12 [Compound 20, 7-((Phenylamino)methyl)quinolin-8-ol] | no significant effect on Rce1 proteolysis activity |
| O=C(O)c1ccc(NC(c2cccnc2)c2ccc3cccnc3c2O)cc1 (stereo not drawn) [Compound 16, 4-(((8-Hydroxyquinolin-7-yl)(pyridin-3-yl)methyl)amino)benzoic acid] | no significant reduction in Rce1 activity |
| N#Cc1ccc(C(Nc2ccc(C(=O)O)cc2)c2ccc3cccnc3c2O)cc1 (stereo not drawn) [Compound 3, 4-(((4-Cyanophenyl)(8-hydroxyquinolin-7-yl)methyl)amino)benzoic acid] | did not inhibit HsRce1 activity significantly |
| O=C(O)c1ccc(NC(c2ccccc2)c2ccccc2)cc1 [Compound 51, 4-(Benzhydrylamino)benzoic acid] | inactive; also recorded: Neither the ethyl ester 48 nor the acid derivative 51 showed any effect upon inhibition of the enzyme |
| Oc1ccc2ccccc2c1C(Nc1ccccc1)c1ccccc1 (stereo not drawn) [Compound 34, 1-(Phenyl(phenylamino)methyl)naphthalen-2-ol] | weaker inhibitors |
| CCOC(=O)c1ccc(NC(c2ccccc2)c2ccc(Br)cc2)cc1 (stereo not drawn) [Compound 49, Ethyl 4-(((4-bromophenyl)(phenyl)methyl)amino)benzoate] | relatively inactive |
| CCOC(=O)c1ccc(NC(c2ccccc2)c2ccccc2)cc1 [Compound 48, Ethyl 4-(benzhydrylamino)benzoate] | Neither the ethyl ester 48 nor the acid derivative 51 showed any effect upon inhibition of the enzyme |
| O=C(O)c1ccc(NC(c2ccc(Br)cc2)c2ccc(Br)cc2)cc1 [Compound 53, 4-((bis(4-Bromophenyl)methyl)amino)benzoic acid] | relatively inactive |
| O=C(O)c1ccc(NC(c2ccc3cccnc3c2O)c2c(F)cc(Br)cc2F)cc1 (stereo not drawn) [Compound 25, 4-(((4-Bromo-2,6-difluorophenyl)(8-hydroxyquinolin-7-yl)methyl)amino)benzoic acid] | no significant reduction in Rce1 activity |
| C[C@@H](N[C@H](c1ccccc1)c1c(O)ccc2ccccc12)c1ccccc1 [Compound 47] | weaker inhibitors |
| Oc1c(C(Nc2ccccc2)c2ccccc2)cc(Br)c2ccccc12 (stereo not drawn) [Compound 33, 4-Bromo-2-(phenyl(phenylamino)methyl)naphthalen-1-ol] | retained inhibitory activity |

biological target: T1, human Rce1 (HsRce1); assay: not given; conditions: read-out: HsRce1 IC50; in vitro proteolysis assay; cited from earlier work

| Molecule | IC50 |
| --- | --- |
| O=C(O)c1ccc(NC(c2ccccc2)c2ccc3cccnc3c2O)cc1 (stereo not drawn) [Compound 1, 4-(((8-Hydroxyquinolin-7-yl)(phenyl)methyl)amino)benzoic acid] | 9 µM |

test system: EGFP-K-Ras (K-Ras4b); assay: EGFP-K-Ras plasma membrane localization by confocal microscopy; format: cell-based, human; conditions: HCT-116 cells, FTI 2 μM, 20 hours
Summary of the method: as §1

| Molecule | K-Ras PM association (percent of total fluorescence at the PM) |
| --- | --- |
| CC[C@H](C)[C@@H](CO[C@@H](Cc1ccccc1)C(=O)N[C@@H](CCS(C)(=O)=O)C(=O)OC(C)C)NC[C@@H](N)CS [L744,832] | ~35% |

same assay, conditions: HCT-116 cells, Rce1 inhibitor 25 μM, 20 hours

| Molecule | K-Ras PM association (percent of total fluorescence at the PM) |
| --- | --- |
| O=C(O)c1ccc(NC(c2ccc3cccnc3c2O)C2CCCCC2)cc1 (stereo not drawn) [Compound 17, 4-((Cyclohexyl(8-hydroxyquinolin-7-yl)methyl)amino)benzoic acid] | more effective at mislocalizing K-Ras than the FTI |
| O=C(O)c1ccc(NC(c2ccccc2)c2ccc3cccnc3c2O)cc1 (stereo not drawn) [Compound 1, 4-(((8-Hydroxyquinolin-7-yl)(phenyl)methyl)amino)benzoic acid] | more effective at mislocalizing K-Ras than the FTI |
| O=C(O)c1ccc(NC(c2ccc(F)cc2)c2ccc3cccnc3c2O)cc1 (stereo not drawn) [Compound 6, 4-(((4-Fluorophenyl)(8-hydroxyquinolin-7-yl)methyl)amino)benzoic acid] | more effective at mislocalizing K-Ras than the FTI |
| Oc1c(C(Nc2ccccc2)c2ccccc2)ccc2cccnc12 (stereo not drawn) [Compound 2, 7-(Phenyl(phenylamino)methyl)quinolin-8-ol] | more effective at mislocalizing K-Ras than the FTI |
